Measurements taken from ChEMBL document CHEMBL1124194, “Enantioselectivity of muscarinic antagonists. Isomeric 2-cyclohexyl-2-phenyl-5-[(dimethylamino)methyl]-1,3-oxathiolane methiodides” (J Med Chem, 1988).

Legend:
Assay type in all cases: ADME, organism-based
Rattus norvegicus = species on record: Rattus norvegicus; experiment: Tested for antimuscarinic potency on rat bladder; conditions: for Kb: Rattus norvegicus, read-out: pA2 (converted)
Cavia porcellus [1] = species on record: Cavia porcellus; experiment: Tested for antimuscarinic potency on guinea pig heart rate; conditions: for Kb: Cavia porcellus, Heart, read-out: pA2 (converted)
Summary of the method: (§1)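 Guinea pig heart (force and rate) antagonism of carbachol as agonist; pA2 from Schild plot with slope constrained to 1; six to eight replications. Where an antagonist lowered the carbachol maximum at 1×10^-5 M, −log Kb was instead calculated from log(Dr − 1) = log[ant.] − log Kb at a single antagonist concentration of 3×10^-6 M.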

Cavia porcellus [2] = species on record: Cavia porcellus; experiment: Tested for antimuscarinic potency on guinea pig ileum; conditions: for Kb: Cavia porcellus, Ileum, read-out: pA2 (converted)
Cavia porcellus [3] = species on record: Cavia porcellus; experiment: Tested for antimuscarinic potency on guinea pig heart force; conditions: for Kb: Cavia porcellus, Heart, read-out: pA2 (converted); summary of the method: as §1

Row | SMILES | Kb (Rattus norvegicus) | Kb (Cavia porcellus [1]) | Kb (Cavia porcellus [2]) | Kb (Cavia porcellus [3]) | pA2 (Cavia porcellus [1]) | pA2 (Cavia porcellus [2]) | pA2 (Cavia porcellus [3]) | pA2 (Rattus norvegicus)
1 | CN1[C@@H]2CC[C@H]1C[C@@H](OC(=O)C(CO)c1ccccc1)C2 (stereo partly drawn) [ATROPINE] | 1.29 nM |  |  |  |  |  |  | 
2 | CN(C)C[C@@H]1CS[C@@](c2ccccc2)(C2CCCCC2)O1 (racemic) | 123 nM | 162 nM | 37.2 nM | 263 nM |  |  |  | 
3 | C[N+](C)(C)C[C@@H]1CS[C@@](c2ccccc2)(C2CCCCC2)O1.[I-] (stereo in doubt; (-)4) |  |  |  |  | 7.99 | 7.86 | 8.16 | 7.45
4 | CN(C)C[C@@H]1CS[C@](c2ccccc2)(C2CCCCC2)O1 (racemic) | 44.7 nM | 37.2 nM | 12 nM | 33.1 nM |  |  |  | 
5 | C[N+](C)(C)C[C@@H]1CS[C@@](c2ccccc2)(C2CCCCC2)O1.[I-] (racemic) |  |  |  |  | 7.91 | 8.38 | 8.13 | 8.22
6 | C[N+](C)(C)C[C@@H]1CS[C@](c2ccccc2)(C2CCCCC2)O1.[I-] (stereo in doubt; (-)2) |  |  |  |  | 8.06 | 7.86 | 8.07 | 7.61
7 | C[N+](C)(C)C[C@@H]1CS[C@](c2ccccc2)(C2CCCCC2)O1.[I-] (stereo in doubt; (+)-2) |  |  |  |  | 8.05 | 8.57 | 8.1 | 8.29
8 | C[N+](C)(C)C[C@@H]1CS[C@@](c2ccccc2)(C2CCCCC2)O1.[I-] (stereo in doubt; (+)4) |  |  |  |  | 8.35 | 8.79 | 8.47 | 8.58
9 | C[N+](C)(C)C[C@@H]1CS[C@](c2ccccc2)(C2CCCCC2)O1.[I-] (racemic) |  | 7.24 nM |  | 7.76 nM |  | 8.26 |  | 8.05
